Test results as given in ChEMBL document CHEMBL1125226, “Antineoplastic activity of didemnin congeners: nordidemnin and modified chain analogues” (1991).
≈ marks a conversion by molar mass, not a printed value.

Assays:
P388 [1] = test: Average weight change of animals between day 1 and day 5 after tumor implementation at a dose of 0.06 mg/kg/day; type: functional, Mus musculus
How it was run: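 P388 leukemia: CDF1 female mice were inoculated ip with 10⁶ cells on day 0. Treatment in 2% methanol was given ip on days 1, 5 and 9, with 10 mice per group and a larger control group. Body weight was recorded on days 1 and 5 post-implant, and the average change was reported.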

L1210 [2] = test: Antitumor activity against L1210 Lymphoid Leukemia from CDF1 female mice (T/C) as median survival time of treated mice (T) over that of control mice (C) at a dose of 1.0 mg/kg/day; type: functional, Mus musculus
How it was run: (§1)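 L1210 leukemia, 10⁵ cells ip on day 0 into CDF1 female mice (BALB/c ♀ × DBA/2 ♂). Drug in 2% methanol given ip on days 1, 5 and 9, 10 mice per group. Survivors and body weight recorded on days 1 and 5, with toxicity as survivors on day 5. Deaths followed for 30 days. T/C = treated/control median survival time, significant at ≥125%.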

P388 [3] = test: Antitumor activity against P388 Leukemia from CDF1 female mice evaluated as Median survival time of treated mice at a dose of 0.50 mg/kg/day; type: functional, Mus musculus
How it was run: (§2)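 CDF1 female mice (BALB/c × DBA/2) inoculated ip with 10⁶ P388 cells on day 0. Drug given ip in 2% methanol on days 1, 5 and 9. Ten mice per dose group, with a larger control group. Body weight and survival were recorded on days 1 and 5, with toxicity taken as survivors on day 5. Mortality was followed for 30 days to give median survival time.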

B16 [4] = test: Antitumor activity against B16 melanoma from B6 D2 F1 female mice as Median survival time of treated mice at a dose of 0.25 mg/kg/day (repeated ip injections, day 1-9); type: functional, Mus musculus; conditions: route intraperitoneal
How it was run: (§3)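 B16 melanoma homogenate (1 g tumor in 9 mL 0.9% saline), 0.5 mL implanted ip on day 0 in B6D2F1 female mice (C57BL/6 ♀ × DBA/2 ♂). Treatment ip once daily from day 1 to day 9. Toxicity scored as survivors on day 5. Median survival recorded and T/C computed as treated/control median survival, ≥125% significant.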

P388 [5] = test: Antitumor activity against P388 Leukemia from CDF1 female mice evaluated as Median survival time of treated mice at a dose of 0.75 mg/kg/day; type: functional, Mus musculus; how it was run: as §2
B16 [6] = test: Antitumor activity against B16 melanoma from B6 D2 F1 female mice evaluated as average weight change of animals between day 1 and day 5 after tumor implementation at a dose of 0.50 mg/kg/day; type: functional, Mus musculus
How it was run: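 B16 melanoma in B6D2F1 female mice: 0.5 mL of tumor homogenate (1 g in 9 mL 0.9% saline) was given ip on day 0. Ip dosing was on days 1, 5 and 9. The readout was the average body weight change between day 1 and day 5 after tumor implantation.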

B16 [7] = test: Antitumor activity against B16 melanoma from B6 D2 F1 female mice evaluated as Median survival time of treated mice at a dose of 0.50 mg/kg/day; type: functional, Mus musculus
How it was run: (§4)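 B6D2F1 female mice (C57BL/6 ♀ × DBA/2 ♂) implanted ip on day 0 with 0.5 mL of B16 tumor suspension (1 g homogenized in 9 mL 0.9% saline). Dosing ip on days 1, 5 and 9. Day-5 survivors give toxicity. Median survival of treated vs control mice gives T/C%, with ≥125% significant.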

B16 [8] = test: Antitumor activity against B16 melanoma from B6 D2 F1 female mice(T/C) was evaluated from the median survival time of treated mice (T) over that of control mice (C) at a dose of 0.25 mg/kg/day; type: functional, Mus musculus; how it was run: as §4
P388 [9] = test: Antitumor activity against P388 Leukemia from CDF1 female mice evaluated as Median survival time of treated mice at a dose of 0.06 mg/kg/day; type: functional, Mus musculus
How it was run: (§5)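 CDF1 female mice (BALB/c ♀ × DBA/2 ♂) given 10⁶ P388 cells ip on day 0. Drug in 2% methanol given ip on days 1, 5 and 9, 10 mice per group and more controls. Toxicity is survivors on day 5, with weight change between days 1 and 5. Mortality followed 30 days. T/C% is treated over control median survival (NCI method), significant at ≥125%.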

P388 [10] = test: Antitumor activity against P388 Leukemia from CDF1 female mice evaluated as Median survival time of treated mice at a dose of 0.12 mg/kg/day; type: functional, Mus musculus; how it was run: as §5
B16 [11] = test: Antitumor activity against B16 melanoma from B6 D2 F1 female mice evaluated as the number of survivors on day 5 at a dose of 0.25 mg/kg/day; type: functional, Mus musculus; how it was run: as §4
B16 [12] = test: Antitumor activity against B16 melanoma from B6 D2 F1 female mice as average weight change of animals between day 1 and day 5 after tumor implementation at a dose of 0.06 mg/kg/day (repeated ip injections, day 1-9); type: functional, Mus musculus; conditions: route intraperitoneal
How it was run: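 B6D2F1 female mice (C57BL/6 × DBA/2) were implanted ip on day 0 with 0.5 mL of B16 suspension (1 g tumor homogenized in 9 mL 0.9% saline). Ip treatment was given once daily, day 1 to day 9. Body weight was recorded on days 1 and 5 after implantation, and the mean change per group was reported.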

L1210 [13] = test: In vitro cytostatic activity determined on L1210 leukemia cells at 48 hours.; type: functional; conditions: Mus musculus, L1210, 48 h; read-out: ID50 (the source's name)
How it was run: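 Log-phase L1210 cells were seeded at 0.8 × 10⁵ cells/mL in RPMI 1640 with 20% heat-inactivated horse serum, 2 mmol/L L-glutamine, streptomycin and penicillin. Drugs in ethanol (0.5% final) were tested at several concentrations.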

L1210 [14] = test: Antitumor activity against L1210 Lymphoid Leukemia from CDF1 female mice evaluated as the number of survivors on day 5 at a dose of 0.25 mg/kg/day; type: functional, Mus musculus; how it was run: as §1
B16 [15] = test: Antitumor activity against B16 melanoma from B6 D2 F1 female mice(T/C) as median survival time of treated mice (T) over that of control mice (C) at a dose of 0.50 mg/kg/day (repeated ip injections, day 1-9); type: functional, Mus musculus; conditions: route intraperitoneal; how it was run: as §3
B16 [16] = test: Antitumor activity against B16 melanoma from B6 D2 F1 female mice evaluated as the number of survivors on day 5 at a dose of 0.06 mg/kg/day (repeated ip injections, day 1-9); type: functional, Mus musculus; conditions: route intraperitoneal; how it was run: as §3
B16 [17] = test: Antitumor activity against B16 melanoma from B6 D2 F1 female mice evaluated as the number of survivors on day 5 at a dose of 0.50 mg/kg/day; type: functional, Mus musculus; how it was run: as §4
L1210 [18] = test: Antitumor activity against L1210 Lymphoid Leukemia from CDF1 female mice as average weight change of animals between day 1 and day 5 after tumor implementation at a dose of 0.25 mg/kg/day; type: functional, Mus musculus
How it was run: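 CDF1 female mice (BALB/c × DBA/2) received 10⁵ L1210 cells ip on day 0. Drug was dissolved in 2% methanol and given ip on days 1, 5 and 9, to 10 mice per group. Weights were taken on days 1 and 5, and the mean change was reported.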

P388 [19] = test: Antitumor activity against P388 Leukemia from CDF1 female mice evaluated as the number of survivors on day 5 at a dose of 0.03 mg/kg/day; type: functional, Mus musculus; how it was run: as §2
B16 [20] = test: Antitumor activity against B16 melanoma from B6 D2 F1 female mice evaluated as Median survival time of treated mice at a dose of 1 mg/kg/day; type: functional, Mus musculus; how it was run: as §4
P388 [21] = test: Antitumor activity against P388 Leukemia from CDF1 female mice evaluated as number of survivors on day 5 at a dose of 1 mg/kg/day; type: functional, Mus musculus; how it was run: as §2

## COc1ccc(C[C@H]2C(=O)O[C@H](C)[C@H](NC(=O)[C@@H](CC(C)C)N(C)C(=O)C3CCCN3C(=O)[C@@H](C)O)C(=O)NC(C(C)C)[C@H](O)CC(=O)O[C@@H](C(C)C)C(=O)[C@H](C)C(=O)N[C@@H](CC(C)C)C(=O)N3CCC[C@H]3C(=O)N2C)cc1 (stereo partly specified) [NORDIDEMNIN]
P388 [1]
  Body weight change: 0.2 g
L1210 [2]
  T/C: 123%
P388 [3]
  median survival time, days: 17.9
B16 [4]
  median survival time, days: 29.8
P388 [5]
  median survival time, days: 19.4
B16 [6]
  Body weight change: -0.9 g
B16 [7]
  median survival time, days: 28
B16 [8]
  T/C: 142%
P388 [9]
  median survival time, days: 13.6
P388 [10]
  median survival time, days: 14.7
B16 [11]
  Toxicity: 1
B16 [12]
  Body weight change: -0.3 g
L1210 [13]
  IC50: 1.9 ng/mL (≈ 1.73 nM)
L1210 [14]
  Toxicity: 1
B16 [15]
  T/C: 52%
B16 [16]
  Toxicity: 1
B16 [17]
  Toxicity: 1
L1210 [18]
  Body weight change: 0 g
P388 [19]
  Toxicity: 1
B16 [20]
  median survival time, days: 29.3
P388 [21]
  Toxicity: 1
